Assay outcomes as filed in PubChem BioAssay.
S1P3 agonist = human S1P3 receptor agonists, primary screen, cell-based, primary and confirmation, NFAT-BLA reporter. 0.1% of 60,000 active. S1P3 NFAT-BLA reporter cells, agonism, FRET ratio; relative to 1 µM S1P, basal subtracted. Sphingosine 1-phosphate receptor 3 (Homo sapiens), Q99500. activation, % at 4.5 µM;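 active means activation above the screen-wide mean plus 3 SD, cut at about 4.5% in these data, passing the limit was not always enough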
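Measure – % activation relative to 1 µM S1P (100%), per plate · System – stable CHO line with human S1P3, Gα16, NFAT-BLA reporter · Timing – cells plated overnight, compound 4 h 37 °C, substrate 2 h RT · Technique – fluorescent BLA substrate, ex 405 nm, em 460/535 nm ratio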
S1P1 ag pot = S1P1 agonists and agonism potentiators, primary screen, cell-based, primary and confirmation screens, CRE-bla reporter; Sphingosine 1-phosphate receptor 1 (Homo sapiens), P21453; S1P1 CRE-bla cells, forskolin, beta-lactamase FRET, potentiator mode; S1P1 agonist co-added at EC20, 2 nM; 100% = saturating reference agonist, 0% = basal; activation, % at 9.5 µM; 0.57% of 56,000 active; AID 449, 2006;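 active means activation above a cutoff set at the mean activation of all tested compounds plus 3 SD, cut at about 54% in these data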;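 further: forskolin at 4 µM as EC80 and the EC20 agonist is SEW2871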
M1 antagonist = antagonists of rat M1 muscarinic receptor; Muscarinic acetylcholine receptor M1 (Rattus norvegicus), P08482; CHO-M1 cells, Fluo-4 calcium, ACh EC80 antagonist mode; hits give low values; B-score at 10 µM; 3.4% of 64,000 active; AID 628, 2007;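 active means calcium fluorescence response, raw or row-and-column corrected B-score, differing from the plate sample mean either way at a set confidence level, mostly lower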
D1 allo mod = D1 CRE-luciferase signal change, two-sided – cell-based, HEK293 D1, dopamine EC30, D1 allosteric modulator project, primary screen; D(1A) dopamine receptor (Homo sapiens), P21728; dopamine EC30 potentiation; actives deviate in either direction; B-score at 10 µM; 5.9% of 58,000 active;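 active means luminescence count or its row- and column-corrected plate score outside the 99.7% band of the plate's sample wells, on either side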
M1 agonist = M1 muscarinic receptor agonists, primary screen, CHO-M1 cells, Fluo-4 calcium, agonist mode. Muscarinic acetylcholine receptor M1. Fluo-4 calcium fluorescence; hits give high values. B-score at 10 µM. 3% of 64,000 active;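 active means fluorescence rise, raw or as B-score row- and column-corrected plate score, outside the 99.7% band of its plate's samples, either direction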
M1 agonist conf = rat M1 muscarinic receptor agonists, confirmation, CHO-M1 cells, Fluo-4 calcium, duplicate retest | fluorescence change (max-min) at 10 µM | 19% of 1,700 active | Fluo-4 calcium fluorescence, agonist mode; actives lie on both sides | shares compounds with M1 agonist;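 active means fluorescence change differs from the solvent-only DMSO control mean at a set confidence level in both duplicate runs; inconclusive means differs from solvent-only control mean in just one of two runs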;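 further: an EC20 dose of acetylcholine follows compound addition during the same imaging run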
M4 ag counter = agonist activity at rat M4 receptor, confirmation, counter-screen for M1 allosteric modulator project, cell-based, agonist mode; shares compounds with M1 agonist; fluorescence change (max-min) at 10 µM; 9% of 1,700 active; CHO M4/Gqi5 cells, Fluo-4 calcium fluorescence; actives lie on both sides;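 active means fluorescence change differing from the plate's solvent-only control wells at 99.7% confidence in both duplicates, whether higher or lower; inconclusive means differs from solvent controls in only one of two duplicates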
Target sequence (P08485 whole entry, looked up): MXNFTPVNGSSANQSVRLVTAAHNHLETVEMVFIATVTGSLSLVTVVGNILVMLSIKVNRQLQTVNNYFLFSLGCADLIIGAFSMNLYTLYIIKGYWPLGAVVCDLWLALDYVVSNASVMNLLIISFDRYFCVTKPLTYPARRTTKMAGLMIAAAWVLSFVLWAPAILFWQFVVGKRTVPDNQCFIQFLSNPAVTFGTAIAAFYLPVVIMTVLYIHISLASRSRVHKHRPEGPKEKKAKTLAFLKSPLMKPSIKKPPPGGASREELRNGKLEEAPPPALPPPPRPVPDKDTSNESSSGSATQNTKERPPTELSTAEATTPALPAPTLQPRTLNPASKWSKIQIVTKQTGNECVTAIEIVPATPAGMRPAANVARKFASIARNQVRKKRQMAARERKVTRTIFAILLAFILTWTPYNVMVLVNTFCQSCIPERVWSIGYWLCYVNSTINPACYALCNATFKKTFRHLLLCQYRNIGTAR
Numbers stand for hits. Rows were chosen to be rich in hits. Some 11% of all compounds tested hit in one or more screens of this group.

What do the screens show for `COc1ccc(C(=O)N2CCCC(c3nc(-c4cccs4)no3)C2)cc1` (centres undefined)?
S1P3 agonist: inactive; S1P1 ag pot: inactive; M1 antagonist: inactive; D1 allo mod: inactive; M1 agonist: inactive

How did COc1cc(OC)c(-c2nnc(-c3ccc(OC)c(OC)c3OC)o2)cc1OC do in these assays?
S1P3 agonist: inactive; M1 antagonist: inactive; D1 allo mod: inactive; M1 agonist: 4.47; M1 agonist conf: -29.9; M4 ag counter: inactive

What do the screens show for `COC(=O)c1ccccc1NC(=O)Cn1cnc2cc(C)c(C)cc21`?
S1P3 agonist: inactive; S1P1 ag pot: inactive; M1 antagonist: inactive; D1 allo mod: inactive; M1 agonist: -2.8; M1 agonist conf: inactive; M4 ag counter: inactive

What do the screens show for `CCc1nc(NCCCN2CCOCC2)c2oc3ccccc3c2n1`?
S1P3 agonist: inactive; S1P1 ag pot: inactive; M1 antagonist: inactive; D1 allo mod: inactive; M1 agonist: inactive

Results for CCOC(=O)C1CCN(C(=O)C2CC(=O)N(c3ccc(C)cc3)C2)CC1 (centres undefined) ?
S1P3 agonist: inactive; S1P1 ag pot: inactive; M1 antagonist: inactive; D1 allo mod: inactive; M1 agonist: inactive

How did Cc1noc(C)c1CSCC(=O)OCc1nc2ccccc2c(=O)n1CC#N do in these assays?
M1 antagonist: inactive; D1 allo mod: inactive; M1 agonist: inactive

Results for COCCn1c(=S)[nH]c2ccc(N(C)C)cc2c1=O ?
S1P3 agonist: inactive; S1P1 ag pot: inactive; M1 antagonist: inactive; D1 allo mod: inactive; M1 agonist: 6.26; M1 agonist conf: inactive; M4 ag counter: inactive

How did CC(=O)N1CCc2c(sc(NC(=O)C3CC3)c2-c2nc3ccccc3s2)C1 do in these assays?
S1P3 agonist: inactive; S1P1 ag pot: inactive; M1 antagonist: inactive; D1 allo mod: inactive; M1 agonist: 6.08; M1 agonist conf: inactive; M4 ag counter: inconclusive

What do the screens show for `CCN1C(=S)SC(=O)C1=C1C=C(C)N(Cc2ccco2)C(C)=C1`?
M1 antagonist: inactive; D1 allo mod: inactive; M1 agonist: 27; M1 agonist conf: 135; M4 ag counter: 234

What do the screens show for `Cc1ccc(-n2c(C)nc3c(cnn3-c3ccc(F)cc3)c2=O)cc1C`?
S1P3 agonist: inactive; S1P1 ag pot: inactive; M1 antagonist: inactive; D1 allo mod: inactive; M1 agonist: 3.54; M1 agonist conf: inactive; M4 ag counter: inconclusive

How did Cc1ccc(C2N(c3ccc(Cl)c(Cl)c3)C(=O)C3CCCN32)o1 (centres undefined) do in these assays?
S1P3 agonist: inactive; S1P1 ag pot: inactive; M1 antagonist: inactive; D1 allo mod: inactive; M1 agonist: 6.7; M1 agonist conf: inconclusive; M4 ag counter: inactive

What do the screens show for `CCCCn1c(NC(=O)c2ccccc2Cl)c(C#N)c2nc3ccccc3nc21`?
S1P3 agonist: inactive; S1P1 ag pot: inactive; M1 antagonist: inactive; D1 allo mod: inactive; M1 agonist: 20; M1 agonist conf: 59; M4 ag counter: inactive

How did CCCCOc1ccc(OC(=O)c2cccnc2)cc1 do in these assays?
S1P3 agonist: inactive; S1P1 ag pot: inactive; M1 antagonist: inactive; M1 agonist: inactive

How did O=C(CNC(=O)c1ccco1)OC(C(=O)c1ccccc1)c1ccccc1 (centres undefined) do in these assays?
S1P3 agonist: inactive; S1P1 ag pot: inactive; M1 antagonist: inactive; M1 agonist: 6.7; M1 agonist conf: inactive; M4 ag counter: inconclusive

What do the screens show for `COC(=O)CCCC(=O)Nc1c(F)c(F)c(F)c(F)c1F`?
S1P3 agonist: inactive; S1P1 ag pot: inactive; M1 antagonist: inactive; D1 allo mod: inactive; M1 agonist: inactive

Results for CC(=O)c1c(C)[nH]c(C(=O)NCCc2cccc(C)c2)c1C ?
S1P3 agonist: inactive; S1P1 ag pot: inactive; M1 antagonist: inactive; D1 allo mod: -2.75; M1 agonist: -2.41; M1 agonist conf: inconclusive; M4 ag counter: inconclusive

How did CC(C)(C)OC(=O)N[C@@H](Cc1ccccc1)c1nnc(S(=O)(=O)Cc2ccccc2)o1 do in these assays?
S1P3 agonist: inactive; S1P1 ag pot: 85.9; M1 antagonist: inactive; D1 allo mod: inactive; M1 agonist: 20.7; M1 agonist conf: inactive; M4 ag counter: inactive

What do the screens show for `Cc1csc2nc(CNS(=O)(=O)c3ccc4c(c3)OCCO4)cn12`?
S1P3 agonist: inactive; S1P1 ag pot: inactive; M1 antagonist: inactive; D1 allo mod: inactive; M1 agonist: inactive

What do the screens show for `COc1cccc(C2C=C(c3ccc(Br)s3)Nc3ncnn32)c1OC` (centres undefined)?
S1P3 agonist: inactive; S1P1 ag pot: inactive; M1 antagonist: inactive; D1 allo mod: inactive; M1 agonist: 18; M1 agonist conf: 170; M4 ag counter: 156

How did N#Cc1ccccc1CSc1nc(N2CCCCC2)nc(N2CCCCC2)n1 do in these assays?
S1P3 agonist: inactive; S1P1 ag pot: inactive; M1 antagonist: inactive; D1 allo mod: inactive; M1 agonist: 7.4; M1 agonist conf: inactive; M4 ag counter: inactive

What do the screens show for `O=C(Nc1cccc(-c2nc3ncccc3o2)c1)c1cc2ccccc2o1`?
S1P3 agonist: inactive; S1P1 ag pot: inactive; M1 antagonist: inactive; D1 allo mod: inactive; M1 agonist: 6.01; M1 agonist conf: inactive; M4 ag counter: inconclusive

Results for CC1(C)CC(=O)C2=C(C1)Oc1ncn3nc(-c4cccnc4)nc3c1C2c1ccccc1 (centres undefined) ?
S1P3 agonist: inactive; S1P1 ag pot: inactive; M1 antagonist: inactive; D1 allo mod: inactive; M1 agonist: inactive

Results for COc1ccc(-c2nc(SCC(=O)NCc3ccco3)c(-c3ccccc3)[nH]2)cc1OC ?
M1 antagonist: inactive; D1 allo mod: inactive; M1 agonist: 5.8; M1 agonist conf: inactive; M4 ag counter: inactive

What do the screens show for `Cc1ccc(-c2nn(-c3ccccc3)cc2/C=C(\C#N)c2cccc(C#N)c2)o1`?
S1P3 agonist: inactive; S1P1 ag pot: inactive; M1 antagonist: inactive; M1 agonist: inactive

How did CC(=O)c1c(C)[nH]c(C(=O)OCc2nnc(-c3ccccc3)o2)c1C do in these assays?
S1P3 agonist: inactive; S1P1 ag pot: inactive; M1 antagonist: inactive; D1 allo mod: inactive; M1 agonist: 2.8; M1 agonist conf: inconclusive; M4 ag counter: -70
